High-throughput results: PubChem, Broad Institute
AF4-AF9 inh: MLL-AF4/AF9 protein interaction inhibition. inhibition, % at 10 µM. P42568. 350,000 compounds, 0.47% hits. AlphaScreen, biotin-AF4 peptide binding to FLAG-AF9;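 active = every replicate reaching a set inhibition limit, whatever the replicate mean, cut at about 25% in these data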;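 note: 0% = plate neutral control median and 100% = total signal loss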
Casp6 inh: inhibitors of human caspase-6; purified caspase-6, Z-VEID-R110 cleavage fluorescence; P55212; 350,000 compounds, 0.53% hits; AID 686996; inhibition, % at 12.5 µM;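 active = mean inhibition across replicates at least about 35%, with every replicate also reaching that limit, limit read from the data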;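 note: 0% = median of neutral control wells and 100% = no fluorescence left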
Xi reactivation: reactivates the inactive X chromosome in mouse fibroblasts; XiGFP mouse fibroblasts, % GFP-positive cells imaging, 3 d; cells co-treated with 5-aza-dC sensitizer; scaled so ellipticine positive control = 100%; activation, % at 7.58 µM; 360,000 compounds, 0.055% hits; AID 743238;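 active = mean normalized replicate activation at least 10% and every replicate at or above 10%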;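 note: 0% = median of on-plate neutral control wells and 100% = ellipticine 6 µM median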
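assay system = SV40-immortalized XiGFP fibroblast cells, line 68-5-11 | buffer or medium = DMEM plus 5-aza-dC sensitizer | doses = single-point pinned compound dosing | times = 3-day compound exposure, then 15 min fixation at room temperature | benchmarks = positive control ellipticine, 6 µM final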
RAD52 anneal inh: blocks human RAD52 DNA annealing; recombinant RAD52 DNA annealing, FRET fluorescence; 360,000 compounds, 0.46% hits; P43351; AID 651710; inhibition, % at 18.7 µM;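 active = every replicate showing at least 50% inhibition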
Target sequence (P43351 whole entry, looked up): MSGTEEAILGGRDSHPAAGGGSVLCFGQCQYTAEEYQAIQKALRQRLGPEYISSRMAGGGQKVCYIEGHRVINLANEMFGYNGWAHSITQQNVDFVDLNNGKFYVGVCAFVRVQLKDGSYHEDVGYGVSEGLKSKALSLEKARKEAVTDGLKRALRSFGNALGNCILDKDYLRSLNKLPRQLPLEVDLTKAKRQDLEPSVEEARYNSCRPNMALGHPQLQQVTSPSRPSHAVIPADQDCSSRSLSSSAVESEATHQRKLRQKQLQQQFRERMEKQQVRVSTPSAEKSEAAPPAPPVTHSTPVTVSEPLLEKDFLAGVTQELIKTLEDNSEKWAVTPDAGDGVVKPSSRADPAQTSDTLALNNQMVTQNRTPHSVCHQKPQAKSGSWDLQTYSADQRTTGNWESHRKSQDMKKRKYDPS
S100A4 inh HTS: S100A4-myosin IIA interaction inhibition; S100A4/TAMRA-MyoIIA peptide fluorescence polarization; 360,000 compounds, 0.14% hits; inhibition, % at 10.7 µM;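 active = mean inhibition of at least 70% across replicates, with every replicate also reaching that level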
Target sequence (P26447 whole entry, looked up): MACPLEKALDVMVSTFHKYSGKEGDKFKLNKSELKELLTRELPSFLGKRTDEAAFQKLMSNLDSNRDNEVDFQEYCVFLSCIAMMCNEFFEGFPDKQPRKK
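Assay system: human S100A4 monomer with TAMRA-labelled myosin IIA peptide / Buffer or medium: Calcium-containing HEPES buffer, pH 7.2 / Reagent: TAMRA-labelled myosin IIA heavy-chain peptide probe, 5 nM / Compound: one dose per compound / Timing: polarization read 5 min after assay mix addition, stable 5–60 min / Benchmarks: neutral control DMSO, positive control TFP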
RAD54 inh: inhibitors of human RAD54 branch migration. RAD54 Holliday junction branch migration, FAM/BHQ fluorescence. 360,000 compounds, 0.14% hits. inhibition, % at 10.4 µM. AID 602329. Q92698;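 active = mean normalized replicate activity at least 40 and at least half of replicates scoring 40 or more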;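 note: 0% = median of neutral control wells and 100% = median of positive control wells; inhibitors cause a drop in the FAM fluorescence signal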
* marks the source's active call; other numbers are inactive results; ? = inconclusive; nt = not tested or not shown; ! = repeats disagree. Shown are actives, neighbours in structure and some others; about 1.3% of the full set was active somewhere.

SMILES | AF4-AF9 inh | Casp6 inh | Xi reactivation | RAD52 anneal inh | S100A4 inh HTS | RAD54 inh
CCN1CCN(CCNC(=O)c2cc(Cl)c(NC(=O)C3=C(C)OCCS3)cc2OC)CC1 | 7 | -31 | 0 | 7 | 126* | -4
Cc1nc2c(nc1C)C(=O)c1ccccc1C2=O | -3 | 36* | 0 | 10 | -16 | nt
Cc1nc(CNS(=O)(=O)c2cccc(F)c2)cs1 | nt | nt | nt | nt | nt | 3
CC1CCCC(NC(=O)c2ccc3c(SCC(=O)O)c4c(nc3c2)CCC4)C1C (stereo not given) | 2 | 43* | 0 | -4 | -2 | -12
COc1ccc2c3c(n(C)c2c1)[C@H](CO)NCC31CN(Cc2ccccc2Cl)C1 | 43* | -1 | 0 | 15 | -5 | nt
O=C(Nc1ccc(F)cc1)N1CCCCN2[C@H](CO)[C@@H](c3ccc(-c4ccccc4F)cc3)[C@@H]2C1 | -6 | 1 | nt | 49 | -1 | 5
CCN1[C@@H]2c3ccc(C4=CCCCC4)c(=O)n3C[C@@H]2[C@@H](CO)[C@@H]1C(=O)OC | 0 | -6 | 0 | -20 | -11 | 7
CO[C@@H]1CC[C@@H]2CCN(C)C(=O)[C@H](C)N(C)C(=O)c3cc(C#N)ccc3OC[C@H]1O2 | -3 | nt | 0 | nt | nt | -4
Cc1cccc(-c2nc(CCNC(=O)c3ccco3)cs2)c1 | -2 | 42* | 0 | -3 | 2 | -2
COc1ccc2c3c(n(C)c2c1)[C@@H](CO)NCC31CCN(Cc2cc(-c3ccccc3)on2)CC1 | 37* | -1 | 0 | 59* | -2 | nt
O=C(C[C@@H]1CC[C@@H]2[C@H](COC[C@H](O)CN2C(=O)Nc2ccc3c(c2)OCO3)O1)N1CCN(c2ccccc2)CC1 | 2 | 1 | 1 | -28 | 6 | 3
O=S(=O)(c1ccc(F)cc1)N1CCCCN2[C@H](CO)[C@@H](c3ccc(-c4ccccc4F)cc3)[C@H]2C1 | 2 | -1 | nt | 56* | 2 | 0
O=C(CSc1nccc(=O)[nH]1)NCc1ccco1 | 2 | 42* | 0 | -25 | 1 | 7
COc1ccc(NC(=O)Nc2ccc3c(c2)C(=O)N([C@H](C)CO)C[C@@H](C)[C@H](CN(C)Cc2ccccc2)OCCCC[C@H](C)O3)cc1 | 8 | 1 | 0 | 59* | 5 | 7
Cc1ccc(S(=O)(=O)Nc2ccc3c(c2)C(=O)N([C@H](C)CO)C[C@H](C)[C@@H](CN(C)S(=O)(=O)c2cn(C)cn2)OCCCC[C@@H](C)O3)cc1 | 1 | 2 | 0 | 6 | -18 | 5
COc1ccc2nc(C)cc(N/N=C/c3cccc(OC)c3O)c2c1 | 25* | -1 | 0 | 49 | -5 | 108*
C[C@@H]1CN([C@@H](C)CO)S(=O)(=O)c2ccc(Br)cc2O[C@H]1CN(C)C(=O)C1CC1 | -1 | 1 | 1 | 4 | -3 | 2
Cc1cccc(C)c1NC(=O)c1cc(S(=O)(=O)N2CCC3(CC2)OCCO3)ccc1F | 1 | 65* | 0 | -5 | -2 | -10
Cn1c(-c2cccc(Br)c2)cnc1NCc1ccccc1O | 26* | 2 | 0 | 3 | -3 | -14
CCCCC(=O)NC(c1ccc(N(C)C)cc1)c1ccc2cccnc2c1O (stereo not given) | 57* | -3 | 1 | -17 | -2 | 0
C[C@@H]1CN([C@H](C)CO)S(=O)(=O)c2ccc(C3=CCCCC3)cc2O[C@H]1CN(C)C | nt | nt | -1 | nt | nt | nt
O=C(CSc1nc2ccccc2[nH]1)Nc1nc(-c2cccc(Br)c2)cs1 | 1 | 1 | 0 | -32 | -1 | nt
C[C@@H]1CN([C@@H](C)CO)C(=O)c2cc(NC(=O)Nc3ccc4c(c3)OCO4)ccc2O[C@@H]1CN(C)C(=O)Nc1cccc2ccccc12 | 4 | -2 | 1 | 5 | 8 | -3
Cc1cccn2c(=O)c3cc(C(=O)NCC4CCCO4)c(=N)n(CCN4CCOCC4)c3nc12 (stereo not given) | nt | 0 | nt | 20 | 3 | 42
CO[C@@H]1CN(C)C(=O)c2cc(NC(=O)C3CCCC3)ccc2OC[C@@H](C)N(S(C)(=O)=O)C[C@@H]1C | -8 | nt | 0 | -18 | -2 | 12
SMILES | AF4-AF9 inh | Casp6 inh | Xi reactivation | RAD52 anneal inh | S100A4 inh HTS | RAD54 inh
CC(=O)N1CC(=O)N2[C@H](CO)[C@@H](c3ccc(-c4ccc(C#N)cc4)cc3)[C@H]2C1 | -2 | 3 | 0 | -15 | 129* | nt
COc1ccc(NC(=O)N(C)C[C@@H]2Oc3ncc(C#CC(C)(C)O)cc3C(=O)N([C@H](C)CO)C[C@@H]2C)cc1 | -5 | 0 | -1 | -1 | 112* | -4
COc1ccc2c3c(n(C)c2c1)[C@H](CO)N(Cc1ccc(Cl)cc1)CC31CCN(CC2CC2)CC1 | 30* | -2 | 0 | 17 | -3 | nt
O=C(CCN1CCN(c2ccccc2)CC1)N/N=C/c1ccc(O)c(O)c1O | -2 | 65* | 0 | -24 | 2 | 0
Cc1ccc(/C(N)=N/OC(=O)c2ccc3ccccc3c2)cc1 | 0 | 55* | 0 | -1 | 5 | -3
Cc1ccc(S(=O)(=O)N(C)C[C@@H]2Oc3ccc(NC(=O)CCCCCC(=O)Nc4ccccc4N)cc3C(=O)N([C@H](C)CO)C[C@H]2C)cc1 | 2 | 0 | 0 | -37 | -10 | nt
O=C(Nc1cccc(C(=O)NC2CC2)c1)c1ccccc1 | -3 | 1 | 0 | 13 | 0 | -3
CN1CCN(C(=O)C[C@H]2CC[C@@H]3[C@@H](COc4ccc(NC(=O)C5CCCC5)cc4C(=O)N3C)O2)CC1 | 47* | 0 | 0 | 2 | 5 | nt
COc1ccccc1NC(=O)N1CC[C@H]2[C@@H]1c1cc(-c3ccccc3)ccc1N(C)[C@H]2CO | -1 | 0 | 0 | 58* | 0 | 17
COc1ccc(-c2ccc(C3[C@@H]4CN(Cc5cccc(OC)c5)C[C@H]3N4)cc2)cc1 (stereo not given in full) | 10 | 0 | 0 | 67* | 15 | nt
OC(CNC1CCCC1)COc1ccc(-c2ccccc2)cc1 (stereo not given) | 3 | 2 | 0 | 15 | -8 | nt
C[C@@H]1CCCCO[C@H](CN(C)C(=O)CCCN(C)C)[C@H](C)CN([C@@H](C)CO)C(=O)c2cc(NC(=O)Nc3cccc4ccccc34)ccc2O1 | 16 | -2 | 0 | 30 | ? | 10
Cc1ccc(S(=O)(=O)N(C)C[C@H]2Oc3ccc(NC(=O)CCN4CCOCC4)cc3CC(=O)N([C@@H](C)CO)C[C@@H]2C)cc1 | 3 | 0 | 0 | 10 | -4 | -12
COc1cccc(CNC(=O)c2cc(S(=O)(=O)N3CCOCC3)cn2C)c1 | -13 | -3 | 23* | -5 | -4 | -3
CCn1c(CNC(=O)COc2ccc(C(C)C)cc2)nnc1SCC(=O)Nc1ccccc1C(C)C | nt | nt | nt | nt | nt | 1
CN1C(=O)c2cc(NC(=O)Cc3cccs3)ccc2OC[C@H]2O[C@H](CC(=O)N[C@H]3CCN(Cc4ccccc4)C3)CC[C@@H]21 | 4 | -8 | 0 | 14 | 96* | -2
CO[C@H]1CN(C)C(=O)c2cc(NC(=O)C3CCOCC3)ccc2OC[C@@H](C)N(Cc2nccs2)C[C@H]1C | -1 | 1 | 0 | -9 | 2 | 0
COc1ccc(C2=Nn3c(nnc3-c3ccccc3F)SC2)cc1OC1CCOC1 (stereo not given) | 6 | -2 | 0 | -20 | 1 | -1
C[C@H]1CCCCO[C@@H](CN(C)Cc2ccc3c(c2)OCO3)[C@@H](C)CN([C@@H](C)CO)C(=O)c2cc(NS(=O)(=O)c3ccccc3)ccc2O1 | 8 | 3 | 0 | 35 | 6 | -11
